Screens (PubChem)
aDG glyco up: increases alpha dystroglycan glycosylation. Pro5-aDG cells, alpha-DG glycosylation AlphaScreen (IIH6); 0% Pro5, 100% B10-LARGE cell signal. activation, % at 10 µM. actives 0.22% (n = 360,000);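 active means activation of at least 8% versus controls, or a plate z-score of at least 8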;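 further: Pro5 are CHO cells carrying HIG-tagged alpha-DG that lacks glycosylation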
UCH37 inh: inhibitors of human deubiquitinating enzyme UCH37. Q9Y5K5. purified proteasome/UCH37, Ub-AMC cleavage fluorescence. inhibition, % (no concentration beside the values). actives 0.33% (n = 330,000);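 active means mean inhibition over replicate wells above about 20%, limit read from the data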;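 further: 0% = compound-free wells with enzyme and 100% = wells lacking proteasome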
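Test system – human UCH37 enzyme supplied as purified proteasome complex · Incubation – 30 min preincubation with enzyme, 25 min cleavage at room temperature · Detection – AMC fluorescence from Ub-AMC cleavage, excitation 355 nm, emission 460 nm · Benchmarks – no-proteasome wells (full inhibition) and compound-free wells (no inhibition)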
Fh CTSL1 inh: cathepsin L1 inhibition, PFM18AAP counter-screen. recombinant F. hepatica cathepsin L1, Z-Leu-Arg-MCA fluorescence. inhibition, % at 5.96 µM. actives 0.49% (n = 300,000);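 active means inhibition above the mean of all tested compounds plus 3 SD, set per screening campaign, cut at about 17% in these data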;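 further: 0% = plate median of test compound wells and 100% = 1 µM Z-Phe-Ala-diazomethylketone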
PKA-R1A activ: PKA-R1A complex activation | P00514+P68181 | PKA-R1A dissociation, Cy5-IP20 fluorescence polarization; scaled: DMSO 0%, 113 µM cGMP 100% | activation, % at 11.4 µM | actives 0.083% (n = 340,000) | AID 504707;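 active means percent activation above the mean of all tested compounds plus 3 SD, cut at about 19% in these data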;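 further: higher means more PKAc released from R1A so a rise in polarization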
PKA-R2B activ: PKA-R2B complex activation. P22694+P31323. PKA-R2B holoenzyme dissociation, Cy5-IP20 fluorescence polarization; R2B truncated from residue 108, S112A mutant; 0% DMSO only, 100% 113 µM cGMP. activation, % at 11.4 µM. actives 0.079% (n = 340,000);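 active means activation above a cutoff set at the mean over all compounds plus 3 SD, cut at about 18% in these data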;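 further: higher means more holoenzyme dissociation and a rise in polarization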
Target sequence (P31323 whole entry, looked up, other chains not shown, the tested form may be a part): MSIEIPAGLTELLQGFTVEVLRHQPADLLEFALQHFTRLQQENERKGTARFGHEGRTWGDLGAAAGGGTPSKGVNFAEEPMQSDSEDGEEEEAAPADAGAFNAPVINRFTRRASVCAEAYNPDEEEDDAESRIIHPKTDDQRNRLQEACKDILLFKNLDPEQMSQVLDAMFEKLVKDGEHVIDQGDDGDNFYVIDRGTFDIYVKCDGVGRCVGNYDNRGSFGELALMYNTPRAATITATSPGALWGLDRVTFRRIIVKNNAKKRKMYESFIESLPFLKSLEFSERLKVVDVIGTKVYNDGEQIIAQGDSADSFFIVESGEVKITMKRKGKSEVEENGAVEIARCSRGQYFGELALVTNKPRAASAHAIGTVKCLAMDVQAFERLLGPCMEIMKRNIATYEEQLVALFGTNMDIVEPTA
Active calls of the source: *; . = no result shown. Hits are enriched below; roughly 0.94% of the tested compounds scored in any of these assays.

SMILES | aDG glyco up | UCH37 inh | Fh CTSL1 inh | PKA-R1A activ | PKA-R2B activ
CSCC[C@H](Nc1ncnc2sc(C)c(C)c12)C(=O)O | -0.2 | 0.9 | 19.4* | -12.0 | -8.2
NC(=S)N/N=C1\CCOc2ccc(Cl)cc21 | 0.0 | . | 63.0* | -0.1 | -8.5
O=C1CC(c2ccccc2)CC(O)=C1C=NCCCO (centres undefined) | 2.3 | 22.1* | 2.4 | 5.0 | -8.7
CCCn1c(/N=C/c2ccc3c(c2)OCO3)nc2ccccc21 | -0.2 | . | -2.9 | 8.6 | -6.8
Cc1ccc(C(=O)CCS(=O)(=O)c2ccc(Br)cc2)cc1 | 0.9 | 1.5 | 5.0 | 1.3 | -4.2
CCN(CC)CCN(C(=O)CCS(=O)(=O)c1ccccc1)c1nc2c(C)cc(C)cc2s1 | 0.9 | 3.9 | 40.5* | -1.5 | -2.3
Cc1ccc(NC(=O)CC2S/C(=N/c3nccs3)N(C)C2=O)cc1C (centres undefined) | -0.1 | . | 40.8* | -22.9 | -1.0
Cc1nc(NCc2ccc(S(N)(=O)=O)cc2)c2c(C)c(C)sc2n1 | 0.0 | 2.8 | 2.2 | -2.7 | -7.7
O=C(O)CC(C(=O)O)N1C(=O)/C(=C/C=C/c2ccco2)SC1=S (centres undefined) | 0.0 | 21.1* | 1.0 | 6.8 | 4.7
O=[N+]([O-])c1cc(-c2ccc(C(=S)N3CCOCC3)o2)ccc1Cl | 0.7 | 20.6* | -3.5 | -5.8 | -10.3
O=C(Cn1nc(Cc2ccncc2)c2ccccc2c1=O)N1CCc2ccccc2C1 | 0.3 | 20.1* | 2.7 | 3.8 | -2.7
c1ccc(Cc2nnc3sc(-c4cccnc4)nn23)cc1 | 0.1 | 0.3 | 22.3* | -9.7 | -4.8
CCOC(=O)C1=C(CSc2nc(C)cc(C)c2C#N)OC(N)=C(C#N)C1c1ccccc1 (centres undefined) | 0.1 | 5.4 | 2.4 | 5.9 | 2.4
COc1cc(C=NNc2nc(=O)[nH]nc2C)cc(OC)c1O | . | 15.5 | . | . | .
COc1cc(C=NNC(=O)c2cn(-c3cccc(C)n3)cn2)ccc1O | . | 4.1 | . | . | .
O=C(N/N=C/c1ccc([N+](=O)[O-])s1)C(O)c1ccccc1 (centres undefined) | 11.0* | . | 1.8 | -6.0 | -4.2
CCCN(CCC)CCNC(=O)C(NS(=O)(=O)c1ccc2c(c1)CCC(=O)N2)c1ccccc1 (centres undefined) | 0.2 | 2.1 | 30.7* | -10.2 | -8.2
COc1ccc(NC(=O)C2C3C=CC4(O3)C2C(=O)N(CCN2CCCCC2)C4C(=O)NC2CCCC(C)C2C)cc1 (centres undefined) | 0.0 | 3.0 | 20.3* | 7.0 | 0.3
CCN(CC)c1ccc2cc(C(N)=O)c(=NNC(=O)c3ccncc3)oc2c1 | . | 21.7* | . | . | .
O=C(O)COc1ccccc1C=Nn1c(C2CCCCC2)n[nH]c1=S | . | 1.5 | . | . | .
COc1ccc(NC(=O)CN2C(=O)C3CC=CCC3C2=O)cc1Cl (centres undefined) | -0.2 | . | . | 7.5 | -2.6
Cc1ccccc1NC1=C/C(=N\S(=O)(=O)c2ccc(C(=O)O)cc2)c2ccccc2C1=O | 0.5 | 94.4* | 103.8* | 0.6 | 5.3
O=C(O)CCCN1C(=O)/C(=C/C=C/c2ccco2)SC1=S | 1.4 | 20.3* | 0.1 | -5.2 | -4.7
O=C(N/N=C/c1ccc([N+](=O)[O-])s1)c1ccccc1 | 9.5* | . | 13.1 | 0.0 | -4.4
COC(=O)c1ccc(NN=Cc2cc([N+](=O)[O-])cc(OC)c2O)cc1 | . | 8.2 | . | . | .
SMILES | aDG glyco up | UCH37 inh | Fh CTSL1 inh | PKA-R1A activ | PKA-R2B activ
O=C(COC(=O)c1ccc([N+](=O)[O-])s1)Nc1ccc(Cl)cn1 | 0.0 | 6.3 | 44.5* | -12.3 | -10.0
NS(=O)(=O)c1ccc(N=Nc2c(=O)[nH]n3c(=O)c4c([nH]c23)CCCC4)cc1 | -0.1 | 20.5* | 6.6 | -2.0 | -9.5
CC(=O)Oc1oc(-c2ccccc2)nc1/C=N/c1ccccn1 | 0.0 | . | 26.0* | 0.6 | -9.7
N/C(CSc1ccc(Cl)cc1)=N\NC(=O)c1ccncc1 | 0.4 | 4.8 | 20.0* | 0.4 | -10.8
COC(C[C@H]1O[C@H]1C(=O)[C@H](C)OCc1ccccc1)OC | -0.2 | -2.0 | 75.9* | 1.9 | -4.4
C=CCNC(=S)NN=Cc1ccc(C(C)(C)C)cc1 | . | 5.3 | . | . | .
CCOc1ccc(C(Nc2ccc(C)cc2)P2(=O)OCCC(C)O2)cc1 (centres undefined) | -0.2 | 29.8* | -1.7 | 3.3 | -3.8
O=C1N=C(O)CN1N=Cc1ccc(-c2ccc([N+](=O)[O-])cc2)o1 | . | 5.1 | . | . | .
Cc1csc(NN=Cc2ccc(O)c([N+](=O)[O-])c2)n1 | . | 20.4* | . | . | .
CCOc1ccc(C=NNC(=O)c2cc3c(OC)cc(OC)cc3[nH]2)cc1OC | . | -79.3 | . | . | .
CCCN1CCc2c(sc(NC(=O)CCS(=O)(=O)c3ccccc3)c2C(=O)OC)C1 | 3.1 | -0.3 | 27.1* | 5.9 | 1.1
COc1ccccc1CNC(=O)COC(=O)COc1ccccc1Cc1ccccc1 | -0.3 | 2.7 | 17.1* | -0.2 | 0.3
Cc1cc(Cn2nc(C(=O)NCc3cccc(C(F)(F)F)c3)cc2-c2ccccc2)on1 | 1.9 | -1.7 | 2.8 | -0.9 | 1.5
COc1cc(OC)c2ccc(=O)oc2c1C(CC(=O)N1CCCC1)c1ccc2c(c1)OCO2 (centres undefined) | 0.0 | -6.3 | 1.7 | 4.7 | -3.9
Cc1ccc(C2=N/C(=C/N3CCOCC3)C(=O)O2)cc1 | -0.3 | 20.4* | 1.3 | -12.8 | -7.0
Cc1cc(C(=O)NN=Cc2ccccc2Br)no1 | . | 3.1 | . | . | .
CC(/C=C/C1[C@H](C)C[C@H](O[C@@H]2O[C@H](CO)[C@@H](O)[C@H](O)[C@H]2O)CC1(C)C)O[C@H]1O[C@H](CO)[C@@H](O)[C@H](O)[C@H]1O (some centres undefined) | -0.1 | 0.1 | -3.2 | -1.3 | 2.2
O=C(NCCC1=CCCCC1)C(=O)NCc1ccccc1Cl | 0.2 | 18.4 | 7.9 | 6.6 | -0.3
CSc1ccccc1N=Cc1nc(-c2ccccc2)oc1O | -0.1 | -5.6 | 7.8 | -2.0 | 6.5
CC1=NN(C(C#N)c2ccccc2)C(c2ccccc2)C1 (centres undefined) | -0.1 | 0.5 | 18.5* | . | .
Cc1c(Cl)cnc(NC(=O)COC(=O)c2cccs2)c1Cl | -0.1 | 3.6 | . | 11.9 | 0.0
C=CCN1C(=O)/C(=C/C(=O)OC)SC1=NNC(=O)c1ccccc1 | . | 4.3 | . | . | .
COC(C[C@@H]1O[C@@H]1[C@@H](O)[C@H](C)OCc1ccccc1)OC | -0.1 | 4.0 | . | 0.3 | -13.5
CN(C)c1ccc(N=Cc2nc(-c3ccccc3)oc2OC(=O)c2ccccc2)cc1 | 0.0 | 7.8 | 8.1 | -13.9 | -6.6
COc1cccc(/C(O)=C2/C(=O)C(=O)N(CCCN3CCOCC3)C2c2ccncc2)c1 (centres undefined) | -0.1 | 20.1* | -3.7 | -2.0 | 4.0
N=c1n(CC(=O)c2ccc([N+](=O)[O-])cc2)c2ccccc2n1Cc1ccccc1 | 1.3 | 10.8 | -1.7 | -9.4 | -6.1
O=C(/C=C/c1ccccc1Cl)NC1CCCCC1 | 0.1 | 2.9 | 0.7 | 5.1 | -9.5
